Folding enthalpy and Tm data for 55 sequences are collected here from the array DNA melting data of Ke et al. (doi:10.1101/2024.01.08.574731).

Data set [1] in a line: folding enthalpy; higher = less favourable; fluorescence melt of hairpins on a sequencing array, two-state fit. The settings on record: sodium 0.088 M. Put shortly:
(§1)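 Two-state fits, bootstrapped, provided melting temperature and folding enthalpy from Cy3 fluorescence normalised to pre-quench Cy3 and to control constructs. Library hairpins with annealed Cy3 and quencher oligos were imaged on a sequenced MiSeq flow cell in 50 mM Na-HEPES pH 8.0, 25 mM NaCl, at 2.5 °C intervals up to 60 °C. Four replicates were combined with inverse-variance weighting. A 9.35 °C upward shift was applied to fitted temperatures to match UV melts.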

Data set [2] in a line: melting temperature; fluorescence melt of hairpins on a sequencing array, two-state fit, raised by 9.35 °C to match UV melts. The note with it: sodium 0.088 M. Put shortly:
as §1

As for GCTGCCGAAAGGCATAGC ((((((....)))..))), in data set [1], the folding enthalpy was -62.7 kJ/mol. In addition, the Tm in data set [2] is 51.6 °C.
In the same order, the values of GATGACGAAAGTCTTATC ((((((....)))..))) are -52 kJ/mol and 25.5 °C.
In the case of GCCTACCGAAAGGTGGC (((.(((....)))))), the folding enthalpy in data set [1] was -106 kJ/mol. Moreover, in data set [2], the Tm was 57 °C.
Turning to GTTTACCCGAAAGGGAAC (((..(((....)))))), the folding enthalpy in data set [1] is -39.4 kJ/mol. Also, the Tm in data set [2] is 26.8 °C.
For the sequence GGTTGCGAAAGCAATACC ((((((....)))..))), the folding enthalpy in data set [1] was -55.6 kJ/mol. The Tm in data set [2] was determined as 42.9 °C.
On to GTGCCACGAAAGTGCAC (((.(((....)))))), for which the folding enthalpy in data set [1] was -115 kJ/mol. The Tm in data set [2] worked out at 58.5 °C.
For GGTTGTCGAAAGACTACC (((.(((....))).))) the same measures were -192 kJ/mol and 52 °C.
For GTTGTTCGAAAGAAGAAC (((.(((....))).))) the same measures were -115 kJ/mol and 43.3 °C.
For GGCGGAGGAAACTCCACC ((.((((....)))).)) the same measures were -141 kJ/mol and 48.9 °C.
As to GGCGGTCGAAAGACGCC (((.(((....)))))), the folding enthalpy in data set [1] is -120 kJ/mol. Further, the Tm in data set [2] was 67.3 °C.
For the sequence GCCGGGCGAAAGCCATGC ((..(((....)))..)), the folding enthalpy in data set [1] was -60.2 kJ/mol. For the same sequence, the Tm in data set [2] was 42.4 °C.
In the same order, the values of GGCTCTGAAAAGAGCC ((((((....)))))) are -160 kJ/mol and 68.9 °C.
Turning to GCTCACGGAAACATGAGC (((((.(....).))))), the folding enthalpy in data set [1] was -145 kJ/mol. In data set [2], the Tm is 44.9 °C.
In the same order, the values of GAGCTACGAAAGTACCTC (((.(((....))).))) are -79.6 kJ/mol and 30.6 °C.
For GATCCGGTGCCGGATC ((((((....)))))) the same measures were -248 kJ/mol and 58 °C.
In the same order, the values of GGCAGCGAAAGCTGCGCC ((((((....)))..))) are -27.9 kJ/mol and 65.7 °C.
Take GATCTAGAATTAGATC ((((((....)))))): in data set [1], the folding enthalpy was -146 kJ/mol. Also, the Tm in data set [2] came to 45.2 °C.
Take GTCGCGGGAAACCACGAC ((((.((....)).)))): the folding enthalpy in data set [1] is -183 kJ/mol. Also, the Tm in data set [2] came to 53.4 °C.
On to GCAGAGCGAAAGCTTTGC (((.(((....))).))), for which the folding enthalpy in data set [1] is -223 kJ/mol. In addition, the Tm in data set [2] came out at 56.1 °C.
GTTTCGGGAAACCAAAAC ((((.((....)).)))): the folding enthalpy in data set [1] was -82.1 kJ/mol. Also, the Tm in data set [2] turned out to be 35.1 °C.
GTCCAGTCGAAAGACGAC (((..(((....)))))): the folding enthalpy in data set [1] was -62.6 kJ/mol. Further, the Tm in data set [2] is 34.8 °C.
As to GGATTGGGAAACTGATCC ((((..(....)..)))), in data set [1], the folding enthalpy was -117 kJ/mol. Further, the Tm in data set [2] came out at 34.4 °C.
As to GATGGGGGAAACCCCACC (.(((((....))))).), in data set [1], the folding enthalpy was -52.6 kJ/mol. The Tm in data set [2] is 39.9 °C.
For GGGTCCGAAAGGAACCCC ((((((....)))..))) the same measures were -58.1 kJ/mol and 61.7 °C.
For GGCACCGAAAGGTATGCC ((((((....)))..))) the same measures were -105 kJ/mol and 51.6 °C.
Regarding GCGTCCCGAAAGGGTCGC (((.(((....))).))), the folding enthalpy in data set [1] was -154 kJ/mol. In addition, the Tm in data set [2] worked out at 67.8 °C.
In the same order, the values of GTTGCCGAAAGGCGTAAC ((((((....)))..))) are -40.4 kJ/mol and 34.7 °C.
Consider GGCAGTGGAAACGCTGTC (.(((.(....).))).), for which the folding enthalpy in data set [1] is -97.9 kJ/mol. In addition, in data set [2], the Tm was 44.5 °C.
In the same order, the values of GGGGACCCGAAAGGGCCC (((..(((....)))))) are -68.7 kJ/mol and 62.3 °C.
In the same order, the values of GTCATCGGAAACGACGAC (((.(((....))).))) are -124 kJ/mol and 43.2 °C.
Take GACCAGGCGAAAGCCGTC (((..(((....)))))): the folding enthalpy in data set [1] was -32 kJ/mol. Moreover, the Tm in data set [2] came out at 36.2 °C.
In the same order, the values of GATCCGCACCGGATC ((((((...)))))) are -123 kJ/mol and 57.1 °C.
GATCGACGGCTCGATC ((((((....)))))): the folding enthalpy in data set [1] is -179 kJ/mol. For the same sequence, in data set [2], the Tm was determined as 50.5 °C.
In the same order, the values of GGCCATCGAAAGATAGCC (((.(((....))).))) are -123 kJ/mol and 48.3 °C.
With GACTAGACGAAAGTCGTC (((..(((....)))))), the folding enthalpy in data set [1] is -54.6 kJ/mol. In addition, the Tm in data set [2] was determined as 38.9 °C.
In the same order, the values of GTGCGCGGAAACGCGTAC ((.((((....)))).)) are -84.1 kJ/mol and 65.5 °C.
For GCACGCGAAAGCGGATGC ((((((....)))..))), in data set [1], the folding enthalpy was -62.8 kJ/mol. For the same sequence, the Tm in data set [2] was 54.9 °C.
Turning to GATCCAATCCTGGATC ((((((....)))))), the folding enthalpy in data set [1] was -158 kJ/mol. The Tm in data set [2] is 49.2 °C.
In the same order, the values of GCATACGGAAACGTACGC ((.((((....)))).)) are -131 kJ/mol and 44.2 °C.
GTACCCGGAAACGGGCAC ((.((((....)))).)): the folding enthalpy in data set [1] was -78.2 kJ/mol. In addition, the Tm in data set [2] came to 50 °C.
In the same order, the values of GCCATACCGAAAGGTGGC (((..(((....)))))) are -102 kJ/mol and 53.4 °C.
In the same order, the values of CGGTCGGAAACGAATCCG ((((((....)))..))) are -108 kJ/mol and 37 °C.
In the same order, the values of GGGGTCGAAAGACGCCCC ((((((....)))..))) are -54.4 kJ/mol and 60.2 °C.
For the sequence GCCACCGAAAGGTATGGC ((((((....)))..))), the folding enthalpy in data set [1] is -155 kJ/mol. The Tm in data set [2] was 52.8 °C.
As to GCGTTTTCACGC ((((....)))), the folding enthalpy in data set [1] is -103 kJ/mol. Further, the Tm in data set [2] was 54.2 °C.
In the case of GTGTAGCCGAAAGGCCAC (((..(((....)))))), the folding enthalpy in data set [1] was -72.4 kJ/mol. Moreover, the Tm in data set [2] was 47 °C.
Take GGGTTTTCGAAAGAACCC (((..(((....)))))): the folding enthalpy in data set [1] is -133 kJ/mol. Further, the Tm in data set [2] was found to be 43.6 °C.
As for GTAAACGAAAGTTTGTAC ((((((....)))..))), in data set [1], the folding enthalpy was -63.2 kJ/mol. In addition, the Tm in data set [2] is 27.6 °C.
With GTACACCCGAAAGGGTAC (((..(((....)))))), the folding enthalpy in data set [1] was -38.9 kJ/mol. Also, the Tm in data set [2] is 33 °C.
GGCAATACGAAAGTAGCC (((..(((....)))))): the folding enthalpy in data set [1] is -74.8 kJ/mol. For the same sequence, the Tm in data set [2] is 44.4 °C.
For GCGGCGCACCGC ((((....)))) the same measures were -59.4 kJ/mol and 59.7 °C.
For the sequence GTCTCCGAAAGGATGGAC ((((((....)))..))), in data set [1], the folding enthalpy is -73.4 kJ/mol. Also, the Tm in data set [2] stood at 35.2 °C.
In the same order, the values of GTAGATGGAAACATCTGC (.(((((....))))).) are -86.9 kJ/mol and 45.6 °C.
Consider ATCGTGAAAACGAT (((((....))))), for which, in data set [1], the folding enthalpy was -82.1 kJ/mol. For the same sequence, in data set [2], the Tm amounted to 49.5 °C.
As for GATCTTCCTTAAGATC ((((((....)))))), the folding enthalpy in data set [1] is -116 kJ/mol. Further, the Tm in data set [2] came out at 42.1 °C.
